Measured values taken from ChEMBL document CHEMBL1250459, “Photoaffinity labeling of Ras converting enzyme 1 (Rce1p) using a benzophenone-containing peptide substrate” (Bioorg Med Chem, 2010).
Values joined by “and” are separate entries in the source; they are usually repeats but may differ in a detail not shown here. Identical values can stand only once. Where a SMILES comes first, the peptide text is derived from it. [ ]: non-standard residue; d: D form. The star is where a group is joined. X1 = O=[N+]([O-])c1cc([N+](=O)[O-])cc(*)c1; Farnesyl = CC(C)=CCC/C(C)=C/CC/C(C)=C/C*; 2Abz = Nc1ccccc1C(=O)O

How the values were obtained:
Format in all cases: cell membranes
[1] = biological target: T1, CAAX prenyl protease 2 (Saccharomyces cerevisiae S288c) (UniProt Q03530); experiment: (§1) Binding affinity to Rce1p in yeast membranes assessed as reduction in binding affinity at 0.75 uM after 30 mins by Western blotting in presence of 50 uM of (3S,6S,9S,12S,15S,18R,21S,24S,27S)-3,9,15-tris(4-aminobutyl)-24-sec-butyl-21-(4-(3,5-dinitrophenylamino)butyl)-12-((S)-1-hydroxyethyl)-6-(hydroxymethyl)-22-imino-27-(2-(methylthio)ethyl)-1,4,7,10,13,16,19,25-octaoxo-1-phenyl-18-(((2E,6E)-3,7,11-trimethyldodeca-2,6,10-trienylthio)methyl)-2,5,8,11,14,17,20,23,26-nonaazaoctacosan-28-oic acid; parameters: scale not given: the % may be the effect or the level left
T1 sequence (whole entry): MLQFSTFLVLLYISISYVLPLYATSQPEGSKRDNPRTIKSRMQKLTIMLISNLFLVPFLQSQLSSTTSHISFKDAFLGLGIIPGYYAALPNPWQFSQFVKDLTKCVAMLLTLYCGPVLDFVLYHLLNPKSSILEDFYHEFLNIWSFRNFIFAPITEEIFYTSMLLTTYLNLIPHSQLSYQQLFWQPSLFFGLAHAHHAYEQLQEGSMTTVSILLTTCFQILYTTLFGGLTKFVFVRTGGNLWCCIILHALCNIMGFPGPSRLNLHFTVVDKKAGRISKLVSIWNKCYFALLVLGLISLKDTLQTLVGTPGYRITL
Method in brief: (§2)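 Competition photolabelling: Rce1p-containing yeast membranes (0.25 μg/μL) with biotinylated benzophenone probe (0.75 μM) in 100 mM Hepes, 5 mM MgCl2, pH 7.5. Farnesylated competitor peptide added at 50 or 100 μM. UV photolysis 30 min at 4 °C, then streptavidin pull-down and anti-HA Western blot. Band intensities quantified by densitometry relative to the no-competitor reaction.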

[2] = biological target: T1, CAAX prenyl protease 2 (Saccharomyces cerevisiae S288c); experiment: as §1, with “100” for “50”; parameters: scale not given: the % may be the effect or the level left; method in brief: as §2
[3] = substrate: CC[C@H](C)[C@H](NC(=O)[C@H](CCCCNc1cc([N+](=O)[O-])cc([N+](=O)[O-])c1)NC(=O)[C@H](CSC/C=C(\C)CC/C=C(\C)CCC=C(C)C)NC(=O)[C@H](CCCCN)NC(=O)[C@@H](NC(=O)[C@H](CCCCN)NC(=O)[C@H](CO)NC(=O)[C@H](CCCCN)NC(=O)c1ccccc1N)[C@@H](C)O)C(=O)N[C@@H](CCSC)C(=O)O; experiment: (§3) Activity of Rce1p in yeast membranes assessed as enzyme-mediated Ca1a2X proteolysis measured every 30 to 60 seconds for 1 hr by spectrofluorimetric assay; conditions: Saccharomyces cerevisiae
[4] = substrate: CC[C@H](C)[C@H](NC(=O)[C@H](CCCCNc1cc([N+](=O)[O-])cc([N+](=O)[O-])c1)NC(=O)[C@H](CSC/C=C(\C)COCc1cccc(C(=O)c2ccccc2)c1)NC(=O)[C@H](CCCCN)NC(=O)[C@@H](NC(=O)[C@H](CCCCN)NC(=O)[C@H](CO)NC(=O)[C@H](CCCCN)NC(=O)c1ccccc1N)[C@@H](C)O)C(=O)N[C@@H](CCSC)C(=O)O; experiment: as §3; conditions: Saccharomyces cerevisiae
[5] = substrate: CC[C@H](C)[C@H](NC(=O)[C@H](CCCCNc1cc([N+](=O)[O-])cc([N+](=O)[O-])c1)NC(=O)[C@H](CSC/C=C(\C)COCc1cccc(C(=O)c2ccccc2)c1)NC(=O)[C@H](CCCCN)NC(=O)[C@@H](NC(=O)[C@H](CCCCN)NC(=O)[C@H](CO)NC(=O)[C@H](CCCCN)NC(=O)c1ccccc1N)[C@@H](C)O)C(=O)N[C@@H](CCSC)C(=O)O; experiment: Activity of Rce1p in yeast membranes assessed as enzyme-mediated Ca1a2X proteolysis per mg of protein measured every 30 to 60 seconds for 1 hr by spectrofluorimetric assay; conditions: Saccharomyces cerevisiae

CC[C@H](C)[C@H](NC(=O)[C@H](CCCCNc1cc([N+](=O)[O-])cc([N+](=O)[O-])c1)NC(=O)[C@H](CSC/C=C(\C)CC/C=C(\C)CCC=C(C)C)NC(=O)[C@H](CCCCN)NC(=O)[C@@H](NC(=O)[C@H](CCCCN)NC(=O)[C@H](CO)NC(=O)[C@H](CCCCN)NC(=O)c1ccccc1N)[C@@H](C)O)C(=O)N[C@@H](CCSC)C(=O)O (H-[2Abz]KSKTKC(Farnesyl)K(X1)IM-OH)
Activity [1]: 60%
Activity [2]: 31%

B1: CAAX prenyl protease 2 (Saccharomyces cerevisiae S288c), Q03530 (protein)
chain: T1 sequence (whole entry)
Km [3]: 6.4 µM and 4 µM
Km [4]: 1.9 µM
Vmax [5]: 0.093 nmol/min/mg
